Assays:
Acetyl-CoA carboxylase = Acetyl-CoA carboxylase (Homo sapiens, UniProt Q13085+O00763); assay: Inhibition of partially purified human liver ACC1/2
HepG2 [1] = assay: Inhibition of fatty acid synthesis in human HepG2 cells after 48 hrs; type: functional, cell-based; conditions: for IC50: Homo sapiens, HepG2, 48 h
In short: (§1)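 HepG2 cells. Fatty acid synthesis read as decreased [¹⁴C] acetate incorporation into cellular lipids, reported as IC₅₀. Fatty acid oxidation read as T₂O generated in the culture medium, reported as EC₅₀.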

HepG2 [2] = assay: Induction of fatty acid oxidation in human HepG2 cells after 48 hrs; type: functional, cell-based
In short: as §1

[3] = Metabolic stability in human liver microsome assessed as drug remaining at 5 uM after 15 mins; type: ADME; conditions: liver microsomes, read-out: Activity
In short: (§2)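 Compound at 5 µM incubated at 37 °C for 15 min with 1 mg/mL human or rat liver microsomes. Cofactors: 1.5 mM glucose-6-phosphate, 0.16 mM NADP, 1 U/mL glucose-6-phosphate dehydrogenase. Medium: 250 mM phosphate buffer, 2.4 mM MgCl₂, 69 mM KCl. Compound measured by LC–MS/MS at 0 and 15 min; % remaining reported.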

Acetyl-CoA carboxylase 2 = Acetyl-CoA carboxylase 2 (Homo sapiens, UniProt O00763); assay: Inhibition of human recombinant ACC2
In short: (§3)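 Recombinant human ACC1 and ACC2 enzymes; activity read as inhibition of malonyl-CoA synthesis.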

Acetyl-CoA carboxylase 1 = Acetyl-CoA carboxylase 1 (Homo sapiens, UniProt Q13085); assay: Inhibition of human recombinant ACC1
In short: as §3

[4] = Cmax in Sprague-Dawley rat at 10 mg/kg, po; type: ADME, organism-based; set-up: dose 10 mg/kg, route oral; conditions: in vivo
In short: (§4)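 Male Sprague-Dawley rats given a single oral dose of 10 mg/kg; plasma exposure parameters taken from the plasma profile.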

[5] = AUC in Sprague-Dawley rat at 10 mg/kg, po; type: ADME, organism-based; set-up: dose 10 mg/kg, route oral; conditions: plasma
In short: as §4

[6] = Metabolic stability in rat liver microsome assessed as drug remaining at 5 uM after 15 mins; type: ADME; conditions: liver microsomes, read-out: Activity
In short: as §2

[7] = Tmax in Sprague-Dawley rat at 10 mg/kg, po; type: ADME, organism-based; set-up: dose 10 mg/kg, route oral; conditions: in vivo
In short: as §4

Sequence of Acetyl-CoA carboxylase 2 (O00763 whole entry): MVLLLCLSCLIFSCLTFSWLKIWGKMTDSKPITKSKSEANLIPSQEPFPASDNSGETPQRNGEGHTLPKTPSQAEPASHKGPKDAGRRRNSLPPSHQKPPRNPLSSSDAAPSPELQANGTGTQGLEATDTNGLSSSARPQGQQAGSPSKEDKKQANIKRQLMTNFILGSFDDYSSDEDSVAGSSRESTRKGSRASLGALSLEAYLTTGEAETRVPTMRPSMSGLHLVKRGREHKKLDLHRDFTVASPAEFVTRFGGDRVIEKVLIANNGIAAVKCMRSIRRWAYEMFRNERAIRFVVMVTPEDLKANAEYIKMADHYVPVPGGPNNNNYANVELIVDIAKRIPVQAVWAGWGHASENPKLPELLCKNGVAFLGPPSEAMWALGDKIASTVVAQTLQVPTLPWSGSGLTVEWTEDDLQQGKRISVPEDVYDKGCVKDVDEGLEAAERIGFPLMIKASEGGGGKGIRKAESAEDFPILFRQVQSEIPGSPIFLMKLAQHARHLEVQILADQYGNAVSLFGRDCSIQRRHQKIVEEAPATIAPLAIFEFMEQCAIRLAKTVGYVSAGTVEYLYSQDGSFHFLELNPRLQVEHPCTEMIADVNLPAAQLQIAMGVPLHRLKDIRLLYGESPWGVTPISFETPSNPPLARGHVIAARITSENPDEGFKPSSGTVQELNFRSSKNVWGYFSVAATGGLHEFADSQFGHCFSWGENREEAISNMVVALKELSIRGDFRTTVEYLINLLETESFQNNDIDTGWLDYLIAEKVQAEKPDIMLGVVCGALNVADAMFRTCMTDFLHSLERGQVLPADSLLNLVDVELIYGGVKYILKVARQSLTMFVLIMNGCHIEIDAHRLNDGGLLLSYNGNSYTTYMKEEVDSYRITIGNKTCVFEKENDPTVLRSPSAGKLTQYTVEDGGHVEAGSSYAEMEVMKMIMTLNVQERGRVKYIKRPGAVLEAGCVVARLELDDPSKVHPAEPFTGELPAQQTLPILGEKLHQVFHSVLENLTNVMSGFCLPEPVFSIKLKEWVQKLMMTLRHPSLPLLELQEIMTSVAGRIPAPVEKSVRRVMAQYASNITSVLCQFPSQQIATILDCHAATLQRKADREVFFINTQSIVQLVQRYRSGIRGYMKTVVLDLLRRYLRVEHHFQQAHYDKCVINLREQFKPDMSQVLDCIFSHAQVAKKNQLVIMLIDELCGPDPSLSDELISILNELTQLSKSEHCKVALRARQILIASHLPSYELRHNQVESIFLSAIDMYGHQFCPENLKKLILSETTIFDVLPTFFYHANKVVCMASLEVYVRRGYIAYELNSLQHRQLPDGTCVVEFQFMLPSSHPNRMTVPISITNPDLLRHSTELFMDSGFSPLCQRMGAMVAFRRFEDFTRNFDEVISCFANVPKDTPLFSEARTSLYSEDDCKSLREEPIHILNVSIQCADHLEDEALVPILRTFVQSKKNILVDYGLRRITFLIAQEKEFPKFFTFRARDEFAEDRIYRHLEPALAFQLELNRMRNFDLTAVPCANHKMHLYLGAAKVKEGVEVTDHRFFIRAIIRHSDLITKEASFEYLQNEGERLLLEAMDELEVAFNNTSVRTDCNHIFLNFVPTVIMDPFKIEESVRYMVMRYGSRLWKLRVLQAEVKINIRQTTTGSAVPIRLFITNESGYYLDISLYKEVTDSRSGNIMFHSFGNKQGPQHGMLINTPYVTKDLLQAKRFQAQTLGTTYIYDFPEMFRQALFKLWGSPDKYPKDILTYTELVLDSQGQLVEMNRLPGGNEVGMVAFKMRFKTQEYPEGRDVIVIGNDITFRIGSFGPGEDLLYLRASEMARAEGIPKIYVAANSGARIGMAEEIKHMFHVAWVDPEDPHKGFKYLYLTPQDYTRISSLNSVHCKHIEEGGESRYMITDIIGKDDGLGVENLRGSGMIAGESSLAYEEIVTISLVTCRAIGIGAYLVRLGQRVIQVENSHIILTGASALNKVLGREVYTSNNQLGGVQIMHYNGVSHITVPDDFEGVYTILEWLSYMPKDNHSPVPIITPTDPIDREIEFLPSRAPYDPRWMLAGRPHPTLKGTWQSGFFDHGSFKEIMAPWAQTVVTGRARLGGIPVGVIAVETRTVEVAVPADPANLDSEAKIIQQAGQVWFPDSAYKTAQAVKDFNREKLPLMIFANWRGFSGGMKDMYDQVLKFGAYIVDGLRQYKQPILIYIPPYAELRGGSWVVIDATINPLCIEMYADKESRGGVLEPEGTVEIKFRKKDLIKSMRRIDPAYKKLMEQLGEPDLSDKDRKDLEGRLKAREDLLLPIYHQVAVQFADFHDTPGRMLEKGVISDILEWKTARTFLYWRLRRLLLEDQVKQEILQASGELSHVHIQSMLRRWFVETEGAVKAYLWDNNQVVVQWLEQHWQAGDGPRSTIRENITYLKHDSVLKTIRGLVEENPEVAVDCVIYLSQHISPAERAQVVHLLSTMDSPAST

Row | Structure (SMILES) | IC50 (Acetyl-CoA carboxylase) | other results
1 | COC(=O)N1CCC(C(=O)N2CCC(N3CCN(C(=O)c4cc(-c5ccccc5)nc(-c5ccccc5)c4)CC3)CC2)CC1 | 102 nM | –
2 | CC(=O)N1CCC(C(=O)N2CCC(N3CCN(C(=O)c4cc(-c5ccccc5)nc(-c5ccccc5)c4)CC3)CC2)CC1 | 126 nM | inhibition (INH) (HepG2 [1]): 72%; Activity (HepG2 [2]): 148%
3 | CCC(=O)N1CCC(C(=O)N2CCC(N3CCN(C(=O)c4cc(-c5ccccc5)nc(-c5ccccc5)c4)CC3)CC2)CC1 | 115 nM | –
4 | O=C(c1ccccc1)N1CCC(C(=O)N2CCC(N3CCN(C(=O)c4cc(-c5ccccc5)nc(-c5ccccc5)c4)CC3)CC2)CC1 | 290 nM | –
5 | COCC(=O)N1CCC(C(=O)N2CCC(N3CCN(C(=O)c4cc(-c5ccccc5)nc(-c5ccccc5)c4)CC3)CC2)CC1 | 169 nM | –
6 | O=C(CO)N1CCC(C(=O)N2CCC(N3CCN(C(=O)c4cc(-c5ccccc5)nc(-c5ccccc5)c4)CC3)CC2)CC1 | 102 nM | –
7 | CC(C)OC(=O)N1CCC(C(=O)N2CCC(N3CCN(C(=O)c4cc(-c5ccccc5)nc(-c5ccccc5)c4)CC3)CC2)CC1 | 411 nM | –
8 | CC(=O)N1CCC(C(=O)N2CCC(N3CCN(C(=O)c4cc(-c5ccccc5)nc(-c5ccc(F)cc5)c4)CC3)CC2)CC1 | 184 nM | –
9 | CC(=O)N1CCC(C(=O)N2CCC(N3CCN(C(=O)c4cc(-c5ccc(C)cc5)nc(-c5ccc(C)cc5)c4)CC3)CC2)CC1 | 76 nM | remaining at 0.25 h, 5 µM [3]: 87%; IC50 (Acetyl-CoA carboxylase 2): 23 nM; inhibition (INH) (HepG2 [1]): 77%; IC50 (HepG2 [1]): 340 nM; IC50 (Acetyl-CoA carboxylase 1): 101 nM; Cmax [4]: 107 ng/mL; AUC [5]: 1000 ng·h/mL; remaining at 0.25 h, 5 µM [6]: 96%; Tmax [7]: 4 h; Activity (HepG2 [2]): 176%; EC50 (HepG2 [2]; Homo sapiens, HepG2, 48 h): 580 nM
10 | COc1ccc(-c2cc(C(=O)N3CCN(C4CCN(C(=O)C5CCN(C(C)=O)CC5)CC4)CC3)cc(-c3ccc(OC)cc3)n2)cc1 | 68 nM | inhibition (INH) (HepG2 [1]): 77%; Activity (HepG2 [2]): 167%
11 | CC(=O)N1CCC(C(=O)N2CCC(N3CCN(C(=O)c4cc(-c5ccc(O)cc5)nc(-c5ccc(O)cc5)c4)CC3)CC2)CC1 | 52 nM | inhibition (INH) (HepG2 [1]): 29%; Activity (HepG2 [2]): 123%
12 | CC(=O)N1CCC(C(=O)N2CCC(N3CCN(C(=O)c4cc(-c5ccc(CO)cc5)nc(-c5ccc(CO)cc5)c4)CC3)CC2)CC1 | 32 nM | Activity (HepG2 [2]): 120%
13 | CC(=O)N1CCC(C(=O)N2CCC(N3CCN(C(=O)c4cc(-c5cccc(C(N)=O)c5)nc(-c5cccc(C(N)=O)c5)c4)CC3)CC2)CC1 | 73 nM | Activity (HepG2 [2]): 94%
14 | CC(=O)N1CCC(C(=O)N2CCC(N3CCN(C(=O)c4cc(-c5ccc(C(N)=O)cc5)nc(-c5ccc(C(N)=O)cc5)c4)CC3)CC2)CC1 | 67 nM | Activity (HepG2 [2]): 135%
15 | CNC(=O)N1CCC(C(=O)N2CCC(N3CCN(C(=O)c4cc(-c5ccccc5)nc(-c5ccccc5)c4)CC3)CC2)CC1 | 95 nM | –
16 | CN(C)C(=O)N1CCC(C(=O)N2CCC(N3CCN(C(=O)c4cc(-c5ccccc5)nc(-c5ccccc5)c4)CC3)CC2)CC1 | 169 nM | –
17 | CS(=O)(=O)N1CCC(C(=O)N2CCC(N3CCN(C(=O)c4cc(-c5ccccc5)nc(-c5ccccc5)c4)CC3)CC2)CC1 | 248 nM | –
18 | CC(=O)N1CCC(C(=O)N2CCC(N3CCN(C(=O)c4cc(-c5cccc(F)c5)nc(-c5cccc(F)c5)c4)CC3)CC2)CC1 | 131 nM | –

More lines, main results first:

Row | IC50 (Acetyl-CoA carboxylase) | Structure (SMILES) | other results
19 | 157 nM | Cc1cc(C(=O)N2CCC(N3CCN(C(=O)c4cc(-c5ccccc5)nc(-c5ccccc5)c4)CC3)CC2)c(C)o1 | –
20 | 155 nM | CO[C@H]1CC[C@H](C(=O)N2CCC(N3CCN(C(=O)c4cc(-c5ccccc5)nc(-c5ccccc5)c4)CC3)CC2)CC1 | –
21 | 151 nM | NC(=O)N1CCC(C(=O)N2CCC(N3CCN(C(=O)c4cc(-c5ccccc5)nc(-c5ccccc5)c4)CC3)CC2)CC1 | –
22 | 869 nM | O=C(c1cc(-c2ccccc2)nc(-c2ccccc2)c1)N1CCN(C2CCN(C(=O)N3CCOCC3)CC2)CC1 | –
23 | 693 nM | O=C(c1ccccc1)N1CCC(N2CCN(C(=O)c3cc(-c4ccccc4)nc(-c4ccccc4)c3)CC2)CC1 | –
24 | 244 nM | O=C(c1cc(-c2ccccc2)nc(-c2ccccc2)c1)N1CCN(C2CCN(C(=O)C3CCCCC3)CC2)CC1 | –
25 | 434 nM | O=C(c1cc(-c2ccccc2)nc(-c2ccccc2)c1)N1CCN(C2CCN(C(=O)N3CCCCC3)CC2)CC1 | –
26 | 95 nM | O=C(c1c2ccccc2cc2ccccc12)N1CCN(C2CCN(C(=O)C3CCCC3)CC2)CC1 | –
27 | 161 nM | O=C(c1ccco1)N1CCC(N2CCN(C(=O)c3c4ccccc4cc4ccccc34)CC2)CC1 | –
28 | 60 nM | Cc1cc(C(=O)N2CCC(N3CCN(C(=O)c4c5ccccc5cc5ccccc45)CC3)CC2)c(C)o1 | –
29 | 91 nM | O=C(c1c2ccccc2cc2ccccc12)N1CCN(C2CCN(C(=O)C3CCCCC3)CC2)CC1 | –
30 | 2112 nM | O=C(Cc1ccccc1)N1CCC(N2CCN(C(=O)c3c4ccccc4cc4ccccc34)CC2)CC1 | –
31 | 239 nM | O=C(c1c2ccccc2cc2ccccc12)N1CCN(C2CCN(C(=O)N3CCOCC3)CC2)CC1 | –
32 | 121 nM | O=C(c1c2ccccc2cc2ccccc12)N1CCN(C2CCN(C(=O)N3CCCCC3)CC2)CC1 | –
33 | 66 nM | O=C(c1ccccc1)N1CCC(N2CCN(C(=O)c3c4ccccc4cc4ccccc34)CC2)CC1 | –
34 | 116 nM | O=C(c1c2ccccc2cc2ccccc12)N1CCC(N2CCC[C@@H](C(=O)N3CCOCC3)C2)CC1 | remaining at 0.25 h, 5 µM [3]: 52%; IC50 (Acetyl-CoA carboxylase 2): 194 nM; IC50 (HepG2 [1]): 840 nM; IC50 (Acetyl-CoA carboxylase 1): 456 nM

— ChEMBL document CHEMBL1154385, “(4-Piperidinyl)-piperazine: a new platform for acetyl-CoA carboxylase inhibitors” (Bioorg Med Chem Lett, 2009)
